From ChEMBL document CHEMBL4673335, “Store-Operated Calcium Entry as a Therapeutic Target in Acute Pancreatitis: Discovery and Development of Drug-Like SOCE Inhibitors” (J Med Chem, 2020) come the findings set out here.

Values after ≈ are worked out from the molar mass of the structure shown. Active and inactive are the calls of the source. No cut-off for these calls is given here.

The target of data set [1] is T1, ORAI1/STIM1 (Homo sapiens) (UniProt Q96D31+Q13586). The data set can be described thus: Inhibition of STIM1/Orai1 (unknown origin) expressed in HEK293 cells assessed as reduction in tBHQ-induced calcium response by measuring decrease in slope of calcium entry at 10 uM relative to control. It is filed as cell-based. In short, it runs like this: (§1)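 HEK cells, calcium imaging by fluorescence microscopy. Ca2+ added after 600 s and intracellular levels recorded. Traces averaged over 200 cells, then scored as AUC, peak amplitude and slope of the Ca2+ rise versus untreated control. Compound working solutions diluted from a 50 mM DMSO stock to 0.1% DMSO in physiologic buffer.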
T1 sequence (Q13586 23-685 partner limits assumed): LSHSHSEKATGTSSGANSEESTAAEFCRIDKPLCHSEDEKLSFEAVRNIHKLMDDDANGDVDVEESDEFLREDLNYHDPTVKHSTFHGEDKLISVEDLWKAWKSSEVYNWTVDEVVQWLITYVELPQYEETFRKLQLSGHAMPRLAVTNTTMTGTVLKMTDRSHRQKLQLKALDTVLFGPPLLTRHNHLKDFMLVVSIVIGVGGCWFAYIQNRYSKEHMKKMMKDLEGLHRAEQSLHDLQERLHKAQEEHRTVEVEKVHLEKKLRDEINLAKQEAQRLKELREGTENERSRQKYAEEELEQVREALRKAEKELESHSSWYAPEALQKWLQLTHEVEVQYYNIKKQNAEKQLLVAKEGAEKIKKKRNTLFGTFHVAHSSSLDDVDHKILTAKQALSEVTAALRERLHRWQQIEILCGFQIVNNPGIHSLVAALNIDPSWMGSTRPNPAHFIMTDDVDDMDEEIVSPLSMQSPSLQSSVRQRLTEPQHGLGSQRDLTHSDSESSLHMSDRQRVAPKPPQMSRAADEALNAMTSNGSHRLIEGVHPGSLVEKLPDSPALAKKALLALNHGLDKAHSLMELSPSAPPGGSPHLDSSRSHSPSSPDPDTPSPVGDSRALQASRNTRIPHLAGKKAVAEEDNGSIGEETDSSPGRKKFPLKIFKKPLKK
T1 sequence (Q96D31 whole entry): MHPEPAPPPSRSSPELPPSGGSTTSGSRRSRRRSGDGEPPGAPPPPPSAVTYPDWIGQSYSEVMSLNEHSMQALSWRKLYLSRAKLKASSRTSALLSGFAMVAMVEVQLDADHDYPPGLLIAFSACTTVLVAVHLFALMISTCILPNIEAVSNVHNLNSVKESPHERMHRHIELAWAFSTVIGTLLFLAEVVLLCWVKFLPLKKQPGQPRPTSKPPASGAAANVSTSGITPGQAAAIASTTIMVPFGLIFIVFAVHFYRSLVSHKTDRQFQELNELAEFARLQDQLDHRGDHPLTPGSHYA

A short description of data set [2]: Drug metabolism in mouse liver microsomes assessed as O-demethylation. It is filed as ADME, Microsome. In outline:
(§2)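 Pooled male CD-1 mouse liver microsomes, phase I and glucuronidation (phase II) incubations. Substrate at 50 μM. Metabolites characterized by HRMS. For metabolic activation studies, 3 mM GSH added as trapping agent.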

Data set [3] has as its system HEK293. The data set can be described thus: Cytotoxicity in HEK293 cells assessed as cell viability at 50 uM after 72 hrs by MTT assay. To be noted: human, hek293, 72 h. It is filed as cell-based. In outline:
(§3)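 MTT viability in HEK cells after 72 h treatment at 50 μM, with or without 100 μM uridine. MTT at 0.25 mg/mL final for 60 min at 37 °C, solubilized in isopropyl alcohol/HCl (1 M), absorbance read at 570 nm. Mean ± SEM, Student t-test against control.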

Data set [4] is described as follows: Inhibition of CRAC (unknown origin). Also noted: species or system Homo sapiens.
Data set [5] addresses T1, ORAI1/STIM1 (Homo sapiens). Kind of data set: Inhibition of STIM1/Orai1 (unknown origin) expressed in HEK293 cells assessed as reduction in tBHQ-induced calcium response by measuring decrease in peak amplitude of calcium entry at 10 uM relative to control. It is filed as cell-based. In short, it runs like this:
as §1

Data set [6] deals with HEK293. The data set can be described thus: Cytotoxicity in HEK293 cells assessed as cell viability at 50 uM after 72 hrs in presence of excess uridine by MTT assay. To be noted: human, hek293, 72 h. It is filed as cell-based. In outline: as §3
Data set [7] is described as follows: Drug metabolism in mouse liver microsomes assessed as amide hydrolysis. It is filed as ADME, Microsome. In short, it runs like this:
as §2

A short description of data set [8]: Metabolic stability in mouse liver microsomes assessed as compound remaining after 1 hr. It is filed as ADME, Microsome. To be noted: read-out: Stabilty. In short, it runs like this: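 Pooled male CD-1 mouse liver microsomes (20 mg/mL protein stock), NADPH-activated. Substrate at 5 μM. Residual parent measured after 1 h incubation.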
Data set [9] deals with T1, ORAI1/STIM1 (Homo sapiens). Kind of data set: Inhibition of STIM1/Orai1 (unknown origin) expressed in HEK293 cells assessed as reduction in tBHQ-induced calcium response by measuring decrease in calcium entry AUC at 10 uM relative to control. It is filed as cell-based. In short, it runs like this:
as §1

Data set [10] can be described thus: Thermodynamic aqueous solubility. It is filed as physicochemical. To be noted: read-out: Therm_solubility. In outline:
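About 3 mg compound in 3 mL deionized water, vortexed, sonicated 5 min, then shaken overnight at 25 °C. Filtered through a 0.22 μm membrane, DMSO added, diluted about 1:10 in water. Quantified by LC–UV against DMSO standard solutions.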

Data set [11] has as its target T1, ORAI1/STIM1 (Homo sapiens). The data set can be described thus: Inhibition of STIM1/Orai1 (unknown origin) expressed in HEK293 cells assessed as reduction in tBHQ-induced calcium response at 10 uM relative to control. It is filed as cell-based. In short, it runs like this:
as §1

The subject of data set [12] is HEK293. The data set can be described thus: Cytotoxicity in HEK293 cells assessed as cell viability at 10 uM after 24 hrs by MTT assay. It is filed as cell-based. To be noted: human, hek293, 24 h. In outline: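 MTT viability assay. HEK cells seeded at 20,000 per well, treated 24 h after plating for a further 24 h. MTT at 0.25 mg/mL final for 60 min at 37 °C. Crystals dissolved in isopropyl alcohol/HCl (1 M), absorbance read at 570 nm. Compounds diluted to 0.1% DMSO in culture medium.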

The next data set concerns the target ORAI1/STIM1 (Homo sapiens, UniProt Q13586+Q96D31). Kind of data set: Inhibition of STIM1/Orai1 (unknown origin) expressed in HEK293 cells assessed as reduction in tBHQ-induced calcium response. It is filed as cell-based.
Data set [13] addresses T1, ORAI1/STIM1 (Homo sapiens). The data set can be described thus: Activation of STIM1/Orai1 (unknown origin) expressed in HEK293 cells assessed as increase in tBHQ-induced calcium response by measuring increase in peak amplitude of calcium entry at 10 uM relative to control. It is filed as cell-based. To be noted: filed as opener, dose 3.0 µM, in the assay text read “at 3 uM” for “at 10 uM”. In outline:
as §1

The target in data set [14] is T1, ORAI1/STIM1 (Homo sapiens). Kind of data set: Activation of STIM1/Orai1 (unknown origin) expressed in HEK293 cells assessed as increase in tBHQ-induced calcium response by measuring increase in AUC of calcium entry at 10 uM relative to control. It is filed as cell-based. To be noted: filed as opener, dose 3.0 µM, in the assay text read “at 3 uM” for “at 10 uM”. In outline:
as §1

Data set [15] can be described thus: Half life in C57BL/6 mouse ip dosed as single administration measured up to 24 hrs. To be noted: in vivo.
The nature of data set [16]: Thermodynamic aqueous solubility at 6 mg/mL in saline containing 10% DMSO + 20% PEG400. To be noted: buffer.
In data set [17] the test system is Mus musculus. The data set can be described thus: Anti pancreatitis activity in C57BL/6 mouse model of cerulein-induced acute pancreatitis assessed as amelioration of histological scores at 10 mg/kg, ip administered 30 and 150 mins after the first cerulein injection measured 5 hrs after first cerulein injection by H and E staining based assay. It is filed as functional, organism-based. In short, it runs like this:
(§4)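 Acute pancreatitis induced in mice by i.p. cerulein injections. Test agent given i.p. at 10 mg/kg, 30 and 150 min after the first cerulein injection. Pancreas collected 5 h after the first cerulein injection, H&E stained and scored histologically for inflammation and edema.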

Data set [18] has as its system Mus musculus. The data set can be described thus: Anti pancreatitis activity in C57BL/6 mouse model of cerulein-induced acute pancreatitis assessed as reduction of inflammation and edema at 10 mg/kg, ip administered 30 and 150 mins after the first cerulein injection measured 5 hrs after first cerulein injection by H and E staining based assay. It is filed as functional, organism-based. In short, it runs like this: as §4

The nature of data set [19]: Drug metabolism in mouse liver microsomes assessed as acyl glucuronide metabolite formation in presence of UDPGA by high-resolution mass spectrometry. It is filed as ADME, Microsome. In short, it runs like this: as §2
Data set [20] deals with HEK293. Kind of data set: Cytotoxicity in HEK293 cells assessed as cell viability up to 60 uM after 72 hrs in presence of excess uridine by MTT assay. It is filed as cell-based. To be noted: human, hek293, 72 h.
A short description of data set [21]: Cmax in C57BL/6 mouse at 7 mg/kg, iv dosed as single administration measured up to 24 hrs. It is filed as ADME, organism-based. Also noted: route intravenous, dose 7 mg/kg, time <=24. To be noted: in vivo.
Data set [22] is described as follows: Drug metabolism in mouse liver microsomes assessed as oxidation by high-resolution mass spectrometry. It is filed as ADME, Microsome. In short, it runs like this: as §2
A short description of data set [23]: Clearance in C57BL/6 mouse at 7 mg/kg, iv dosed as single administration measured up to 24 hrs. It is filed as ADME, organism-based. To be noted: in vivo.
Data set [24] can be described thus: Drug metabolism in mouse liver microsomes assessed as hydroxylation by high-resolution mass spectrometry. It is filed as ADME, Microsome. In outline: as §2
The nature of data set [25]: Drug metabolism in mouse liver microsomes assessed as O-demethylation by high-resolution mass spectrometry. It is filed as ADME, Microsome. In short, it runs like this:
as §2

The nature of data set [26]: Half life in C57BL/6 mouse at 7 mg/kg, iv dosed as single administration measured up to 24 hrs. It is filed as ADME, organism-based. To be noted: in vivo.
A short description of data set [27]: Volume of distribution in C57BL/6 mouse at 7 mg/kg, iv dosed as single administration measured up to 24 hrs. It is filed as ADME, organism-based. To be noted: in vivo.

Sequence of ORAI1/STIM1 (Q96D31 whole entry): as above
Sequence of ORAI1/STIM1 (Q13586 whole entry): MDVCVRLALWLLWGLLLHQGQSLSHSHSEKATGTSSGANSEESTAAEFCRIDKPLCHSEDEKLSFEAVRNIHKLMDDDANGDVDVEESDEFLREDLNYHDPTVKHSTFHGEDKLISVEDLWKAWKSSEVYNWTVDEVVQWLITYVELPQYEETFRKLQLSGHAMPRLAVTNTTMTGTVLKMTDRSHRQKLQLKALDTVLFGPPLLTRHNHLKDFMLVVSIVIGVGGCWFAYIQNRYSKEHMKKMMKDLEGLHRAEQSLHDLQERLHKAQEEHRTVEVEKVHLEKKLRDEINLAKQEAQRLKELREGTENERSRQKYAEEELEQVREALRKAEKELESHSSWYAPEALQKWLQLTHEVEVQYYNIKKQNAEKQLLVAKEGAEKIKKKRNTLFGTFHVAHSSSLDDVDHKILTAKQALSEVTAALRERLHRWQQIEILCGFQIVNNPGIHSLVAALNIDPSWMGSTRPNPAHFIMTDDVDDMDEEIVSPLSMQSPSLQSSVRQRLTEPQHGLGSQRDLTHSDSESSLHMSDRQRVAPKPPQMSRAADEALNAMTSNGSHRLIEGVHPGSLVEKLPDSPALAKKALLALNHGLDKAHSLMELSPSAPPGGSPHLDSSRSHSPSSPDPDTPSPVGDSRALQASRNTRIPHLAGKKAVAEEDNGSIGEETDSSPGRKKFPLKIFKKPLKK

As to `COc1ccc(OC)c(-c2ccc(NC(=O)c3ccncc3F)cc2)c1`, the inhibition entry in data set [1], in [5] and in data set [9] was “Active” in each case. In addition, the Drug metabolism entry in [2] and in data set [7] was “Metabolite_Detected” throughout. Also, the Activity result in the data set with HEK293 [3] is on record as “Toxic”; in the data set with HEK293 [6], “Non-Toxic”; in the data set with HEK293 [12] it was 75.8%. Besides, the figures for the half-inhibitory concentration (IC50) (in data set [4]; on ORAI1/STIM1) were 1400 nM and 228 nM, respectively. The remaining at 1 h in data set [8] came to 15%. Besides, the solubility thermodynamic in data set [10] is 0.28 µg/mL (≈ 0.795 µM). In [11] (dose 10.0 µM), the inhibition turned out to be 90.8%.

`COc1cccc(OC)c1-c1ccc(-c2cn(-c3cccc(C(=O)O)c3)nn2)cc1`: the outcome in data set [13] and in [14] was Active.

The compound `CCCC(C)OC(=O)c1cnn(-c2ccc(-n3cc(-c4cccc(C(=O)O)c4)nn3)cc2)c1C(F)(F)F` (stereo not drawn) showed a half-life in data set [15] of 1.3 h.

For `COc1cccc(-c2ccc(-n3cc(-c4cccc(C(=O)[O-])c4)nn3)cc2)c1OC.[Na+]`, the Therm_solubility result in data set [16] is recorded as “Soluble”. The remaining at 1 h in data set [8] stood at 75%. Moreover, the solubility thermodynamic in data set [10] came out at 1530 µg/mL.

`COc1cccc(-c2ccc(-n3cc(-c4cccc(C(=O)O)c4)nn3)cc2)c1OC` [listing 1 of 2 here]: the inhibition result in data set [1], in data set [5] and in data set [9] was “Active” each time. Moreover, the result in the data set on Mus musculus [17] and with Mus musculus [18] was Active. Moreover, the inhibition in data set [11] (dose 3.0 µM, in the assay text read “at 3 uM” for “at 10 uM”) was found to be 96.5%.

Take `COc1cccc(-c2ccc(-n3cc(-c4cccc(C(=O)O)c4)nn3)cc2)c1OC` [listing 2 of 2 here]: the Drug metabolism result in data set [19], in data set [22], in data set [24] and in [25] was “Metabolite_Detected” throughout. The Activity result was “Non-Toxic” with HEK293 [3], “Non-Toxic” with HEK293 [20], “Non-Toxic” in the data set on HEK293 [6] and 85.6% in the data set with HEK293 [12]. Also, the highest concentration (Cmax) in [21] was found to be 16800 ng/mL. The compound also registered a CL in [23] of 8.3 mL/min/kg. In data set [26], this compound came in with a t1/2 of 3.2 h. The IC50 on ORAI1/STIM1 was 851 nM. The compound also registered a Vd in [27] of 2.3 L/kg.
